{"source": "paper PMC12376074", "about": "(Toxicology in vitro : an international journal published in …, 2019)", "key": {"[1]": {"test": "MTT cell viability assay, CYP2C19 cells", "format": "cell-based", "conditions": "human, HepG2 cells overexpressing CYP2C19"}, "HepG2 cells [2]": {"tested_on": "HepG2 cells", "test": "MTT cell viability assay", "format": "cell-based, human", "conditions": "read-out: IC50 on cell growth"}, "[3]": {"test": "MTT cell viability assay, CYP1A1 cells", "format": "cell-based", "conditions": "human, HepG2 cells overexpressing CYP1A1"}, "[4]": {"test": "MTT cell viability assay, CYP2C8 cells", "format": "cell-based", "conditions": "human, HepG2 cells overexpressing CYP2C8, IC50, CYP2C8 overexpressing cells, ADQ 1.56–50 μM"}, "Bcl-2, Mcl-1, Bax": {"tested_on": "Bcl-2, Mcl-1, Bax", "test": "Western blot of Bcl-2 family proteins in HepG2 cells", "format": "cell-based, human", "conditions": "48 h"}, "[5]": {"tested_on": "phosphorylation of p38, JNK, and ERK1/2", "test": "Western blot of MAPK phosphorylation in HepG2 cells", "format": "cell-based, human", "conditions": "48 h"}, "cleaved caspase-3": {"tested_on": "cleaved caspase-3", "test": "Western blot of cleaved caspase-3 in HepG2 cells", "format": "cell-based, human", "conditions": "48 h"}, "[6]": {"test": "MTT cell viability assay, CYP3A5 cells", "format": "cell-based", "conditions": "human, HepG2 cells overexpressing CYP3A5"}, "[7]": {"test": "MTT cell viability assay, CYP1B1 cells", "format": "cell-based", "conditions": "human, HepG2 cells overexpressing human CYP1B1"}, "[8]": {"test": "MTT cell viability assay, CYP vector cells", "format": "cell-based", "conditions": "human, HepG2/CYP vector cells (empty-vector control), ADQ 1.56–50 μM"}, "[9]": {"test": "MTT cell viability assay, CYP1A2 cells", "format": "cell-based", "conditions": "human, HepG2 cells overexpressing CYP1A2"}, "HepG2 cells [10]": {"tested_on": "HepG2 cells", "test": "Caspase-3/7 activity measurement", "format": "cell-based, human", "conditions": "0.1 IC50, 0.5 IC50 and IC50, 48 h"}, "[11]": {"test": "MTT cell viability assay, CYP3A4 cells", "format": "cell-based", "conditions": "human, HepG2 cells overexpressing CYP3A4, IC50, CYP3A4 overexpressing cells"}, "HepG2 cells [12]": {"tested_on": "HepG2 cells", "test": "LDH release assay", "format": "cell-based, human", "conditions": "48 h, concentrations above the 0.5 IC50"}, "[13]": {"conditions": "cited from earlier work"}, "CYP3A4": {"tested_on": "CYP3A4", "test": "Western blot of CYP3A4 expression", "format": "cell-based, human", "conditions": "30 μM, CYP3A4 overexpressing cells, 48 h", "outline": "(§1)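 HepG2 cells overexpressing CYP2C8 or CYP3A4 were co-incubated 48 h with test compound, with or without 30 μM rifampicin or ketoconazole. RIPA lysates (protease inhibitors, 30 min on ice, 12,000g) were BCA-quantified, and 20–60 μg protein was run on 10% SDS-PAGE and blotted to PVDF. Blots were probed with goat polyclonal anti-CYP2C8 or mouse monoclonal anti-CYP3A4, detected by ECL, and quantified against β-actin.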"}, "[14]": {"tested_on": "HepG2 cells overexpressing CYP3A4", "test": "Toxicity of CYP inhibitor to CYP3A4 cells", "format": "cell-based, human", "conditions": "30 μM"}, "CYP2C8": {"tested_on": "CYP2C8", "test": "Western blot of CYP2C8 expression", "format": "cell-based, human", "conditions": "30 μM, CYP2C8 overexpressing cells, 48 h", "outline": "as §1"}, "[15]": {"tested_on": "HepG2 cells overexpressing CYP2C8", "test": "Toxicity of CYP inhibitor to CYP2C8 cells", "format": "cell-based, human", "conditions": "30 μM"}}, "note": "Read-outs that look alike come from different tables or passages of the source."}
{"smiles": "CCN(CC)Cc1cc(Nc2ccnc3cc(Cl)ccc23)ccc1O", "note": "[ADQ, Amodiaquine]", "values": [{"measurement": "IC50 at 48 h", "setting": "[1]", "result": 17.3, "unit": "µM"}, {"measurement": "IC50", "setting": "HepG2 cells [2]; Homo sapiens, HepG2, 48 h", "result": 17.4, "unit": "µM"}, {"measurement": "IC50 at 48 h", "setting": "[3]", "result": 26.4, "unit": "µM"}, {"measurement": "IC50 at 48 h", "setting": "[4]", "result": 11.7, "unit": "µM"}, {"measurement": "expression level of pro-apoptotic member Bax", "setting": "Bcl-2, Mcl-1, Bax", "result": "increased"}, {"measurement": "expression levels of anti-apoptotic members Bcl-2 and Mcl-1", "setting": "Bcl-2, Mcl-1, Bax", "result": "decreased"}, {"measurement": "phosphorylation of p38, JNK, and ERK1/2", "setting": "[5]", "result": "no change"}, {"measurement": "expression level of cleaved caspase-3", "setting": "cleaved caspase-3", "result": "increase"}, {"measurement": "IC50 at 48 h", "setting": "[6]", "result": 17.1, "unit": "µM"}, {"measurement": "IC50 at 48 h", "setting": "[7]", "result": 25.7, "unit": "µM"}, {"measurement": "IC50 at 48 h", "setting": "[8]", "result": 17.1, "unit": "µM"}, {"measurement": "IC50 at 48 h", "setting": "[9]", "result": 18.7, "unit": "µM"}, {"measurement": "caspase-3/7 activity", "setting": "HepG2 cells [10]", "result": "increased the activity of caspase-3/7 in a concentration-dependent manner"}, {"measurement": "IC50 at 48 h", "setting": "[11]; ADQ 1.56–50 μM", "result": 14, "unit": "µM"}, {"measurement": "IC50 at 48 h", "setting": "[11]; ADQ 3.13–50 μM, no CYP inhibitor", "result": 14.8, "unit": "µM"}]}
{"smiles": "CCNCc1cc(Nc2ccnc3cc(Cl)ccc23)ccc1O", "note": "[NADQ, N-desethylamodiaquine]", "values": [{"measurement": "LDH release relative to vehicle control", "setting": "HepG2 cells [12]", "result": "> 4", "unit": "fold"}, {"measurement": "IC50", "setting": "HepG2 cells [2]; HepG2 cells, 1.56–50 μM, 48 h, MTT", "result": 15, "unit": "µM"}, {"measurement": "expression level of pro-apoptotic member Bax", "setting": "Bcl-2, Mcl-1, Bax", "result": "no change"}, {"measurement": "expression levels of anti-apoptotic members Bcl-2 and Mcl-1", "setting": "Bcl-2, Mcl-1, Bax", "result": "no change"}, {"measurement": "phosphorylation of p38, JNK, and ERK1/2", "setting": "[5]", "result": "markedly increased"}, {"measurement": "expression level of cleaved caspase-3", "setting": "cleaved caspase-3", "result": "increase"}, {"measurement": "half-life (t1/2) of NADQ relative to ADQ (longer)", "setting": "[13]; after oral administration of ADQ, ref Laurent et al., 1993, Scarsi et al., 2014", "result": "20- to 50 fold"}, {"measurement": "Cmax of NADQ in vivo relative to ADQ (higher)", "setting": "[13]; in vivo, ref Lai et al., 2009", "result": "> 20", "unit": "fold"}, {"measurement": "caspase-3/7 activity", "setting": "HepG2 cells [10]", "result": "increased the activity of caspase-3/7 in a concentration-dependent manner"}]}
{"smiles": "CC(=O)N1CCN(c2ccc(OCC3COC(Cn4ccnc4)(c4ccc(Cl)cc4Cl)O3)cc2)CC1", "note": "(stereo not shown) [ketoconazole]", "values": [{"measurement": "expression level of CYP3A4", "setting": "CYP3A4", "result": "markedly reduced"}, {"measurement": "toxicity of the CYP inhibitor to cells", "setting": "[14]", "result": "not toxic"}]}
{"smiles": "CO[C@H]1/C=C/O[C@@]2(C)Oc3c(C)c(O)c4c(O)c(c(/C=N/N5CCN(C)CC5)c(O)c4c3C2=O)NC(=O)/C(C)=C\\C=C\\[C@H](C)[C@H](O)[C@@H](C)[C@@H](O)[C@@H](C)[C@H](OC(C)=O)[C@@H]1C", "note": "[rifampicin]", "values": [{"measurement": "expression level of CYP2C8", "setting": "CYP2C8", "result": "markedly reduced"}, {"measurement": "toxicity of the CYP inhibitor to cells", "setting": "[15]", "result": "not toxic"}]}
